# Rows were chosen to be rich in hits. Some 3.6% of all compounds tested hit in one or more screens of this group.
# AHR activator: activates the human aryl hydrocarbon receptor; AHR-responsive luciferase reporter cells, luminescence; hit rate 2.5% among 320,000; activation, % at 5 µM; P35869; in the data active means activation above about 47%;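 further: 0% = vehicle wells and 100% = reference agonist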
# Target sequence (P35869 whole entry, looked up): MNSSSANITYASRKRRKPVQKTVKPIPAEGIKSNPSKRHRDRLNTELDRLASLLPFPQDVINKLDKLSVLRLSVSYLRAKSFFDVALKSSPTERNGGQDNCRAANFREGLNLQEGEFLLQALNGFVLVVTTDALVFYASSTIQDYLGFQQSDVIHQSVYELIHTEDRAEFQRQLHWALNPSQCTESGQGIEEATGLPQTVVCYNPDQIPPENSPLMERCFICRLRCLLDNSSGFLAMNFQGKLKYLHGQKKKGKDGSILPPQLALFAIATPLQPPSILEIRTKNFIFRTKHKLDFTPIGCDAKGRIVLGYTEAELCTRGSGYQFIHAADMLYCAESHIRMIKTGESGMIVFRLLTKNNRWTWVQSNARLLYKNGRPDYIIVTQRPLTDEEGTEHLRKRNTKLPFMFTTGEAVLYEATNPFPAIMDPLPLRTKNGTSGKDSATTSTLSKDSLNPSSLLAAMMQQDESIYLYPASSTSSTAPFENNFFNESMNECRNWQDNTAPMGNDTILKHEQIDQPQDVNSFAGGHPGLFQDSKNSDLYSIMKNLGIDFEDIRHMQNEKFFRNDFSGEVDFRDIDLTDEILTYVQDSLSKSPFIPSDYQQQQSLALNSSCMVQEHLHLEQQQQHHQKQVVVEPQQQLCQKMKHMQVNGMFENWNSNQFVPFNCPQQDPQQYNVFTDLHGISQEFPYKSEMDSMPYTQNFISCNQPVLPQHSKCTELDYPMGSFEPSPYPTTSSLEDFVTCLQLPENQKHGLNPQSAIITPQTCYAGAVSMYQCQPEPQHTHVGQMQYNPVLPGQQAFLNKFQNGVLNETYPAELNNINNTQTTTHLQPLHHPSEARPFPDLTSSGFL
# PolyA inhibitor: inhibitors of polyadenylation in S. cerevisiae; S. cerevisiae SKY197-pL101 polyadenylation reporter, beta-gal luminescence; efflux-impaired pdr1/pdr3 knockout yeast; score 100 = 6 SD above DMSO; hit rate 0.02% among 300,000; activity score, % at 12 µM; AID 1875;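 active means lowest replicate activity score at least 50, where 100 means six control SD above control mean; inconclusive means lowest score under 50 but half or more replicates reach 50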;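 further: yeast exposed to compound for 9 h at 30 °C; higher score means more reporter readthrough which indicates perturbed polyadenylation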
# STAT3 act: activators of IL-6 induced STAT3 signaling; U3A cells, IL-6 STAT3-luciferase reporter, luminescence; 100% = signal with IL-6 EC80 alone; activation (% of control), % at 5.6 µM; hit rate 0.91% among 190,000; AID 871;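 active means activation above the screen-wide mean of compound activation plus 3 SD, cut at about 130% in these data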;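 further: 0% = background luminescence of wells with medium and substrate only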
#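 Detection: reporter luminescence signal / Assay system: STAT1-lacking human U3A cells, STAT3 luciferase reporter / Incubation: compound pre-incubation 1 h before IL-6, then 6 h stimulation at 37 °C / Control set: IL-6-only high control / Read-out: % activation relative to IL-6 control / Probe or stimulus: Interleukin-6, 33 ng/mL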
# PERK inhibitor: blocks human PERK kinase | inhibition, % at 5.6 µM | CHO PERK-DD fusion, SEAP luminescence translation reporter | AID 1416 | Q9NZJ5 | hit rate 0.17% among 220,000;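 active means inhibition above the mean inhibition of all tested compounds plus 3 SD, set separately per screening campaign, cut at about 2.9% in these data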;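 further: PERK kinase domain activated by AP20187 dimerizer at 100 nM; 0% = DMSO with dimerizer and 100% = rapamycin at 8.4 µM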
# Hsp70 act: switches on Hsp70 transcription | HeLa Hsp70 promoter luciferase reporter, luminescence; scaled: vehicle 0, proteasome-inhibitor control 100% | activation, % at 10 µM | hit rate 0.04% among 200,000;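 active means activation above the mean across all tested compounds plus 3 SD, cutoff set per campaign, cut at about 5.5% in these data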;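 further: 100% = MG132 at 30 µM as the positive control and 0% = DMSO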
# HSF1 inhib: HSF1 inhibition; NIH3T3-HGL HSE-luciferase, MG132-induced, luminescence 8 h; stronger effect = lower value; activity change, negative = inhibition, % at 7.5 µM (by protocol); hit rate 0.77% among 300,000; AID 2098;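 active means more than half of replicate wells show activity change below -50%, luminescence cut by over half; inconclusive means some wells, but at most half, below -50%; inactive means no replicate well below -50%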;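 further: luciferase reports HSF-1 transcriptional activity via heat shock element; 0% = median of DMSO wells and -100% = zero luminescence signal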
# Starred values were filed as active, the others as inactive; ? = inconclusive; · = no result shown.
SMILES,AHR activator,PolyA inhibitor,STAT3 act,PERK inhibitor,Hsp70 act,HSF1 inhib
CCCn1nc(NC(=O)c2cccs2)c2cc3cc(OC)ccc3nc21,66*,-30,85,-2,0,9
N#Cc1ccccc1NC(=O)CNc1ccccc1N1CCCCC1,12,-4,135*,0,0,-7
Cc1cccc(NC(=O)CCCN=C2NS(=O)(=O)c3ccccc32)c1C,7,·,·,·,·,·
COc1ccc(CC(=O)Nc2cccc(-c3nnc(-c4cccc(C)c4)o3)c2)cc1OC,-5,-13,68,0,0,-12
Cc1cccc(N=Nc2ccc(O)c3ncccc23)c1,70*,-10,104,0,0,230
COCCCn1c(SCC(=O)NC2CCCCC2)nc2ccccc2c1=O,1,8,·,·,·,3
Cc1cc(NC(=O)c2ccccc2)cc(NC(=O)c2ccccc2)c1C,78*,5,·,·,·,-2
CCC(C)NC(=O)c1cn(CC)c2ccc(S(=O)(=O)N(C)C)cc2c1=O (configuration not stated),3,7,108,0,0,2
O=C(CC(=O)Nc1ccccc1)Nc1ccccc1,11,11,·,·,·,-3
CCCCOc1ccc(Br)cc1/C(C)=N/NC1=NCCN1,57*,20,97,-1,0,-32
COc1cccc2cc(-c3nnc(-c4ccccc4)o3)c(=O)oc12,0,-9,64,1,0,-57*
Cn1nc([N+](=O)[O-])c(C(C#N)c2nc3ccccc3n2C)c(Cl)c1=O (configuration not stated),74*,-15,93,0,0,40
O=C(NC(=S)Nc1ccccc1N1CCCC1)c1ccccc1Br,75*,8,·,·,·,0
O=C(COC(=O)/C=C/c1ccc(C(F)(F)F)cc1)NC1CC1,1,-19,·,·,·,-56*
O=c1[nH]c2cc3c(cc2cc1CN(Cc1cccnc1)C(=S)NCc1ccco1)OCCO3,28,-15,108,0,0,-5
O=C(/C=C\Nc1ccccn1)c1ccccc1,43,34,33,0,0,-2
CCCN(C(=O)CSCc1ccc(Cl)cc1)c1c(N)n(Cc2ccccc2)c(=O)[nH]c1=O,1,-9,·,·,·,4
Cc1c(S(=O)(=O)Nc2ccc3c(c2)OCCO3)cnn1C,0,5,105,0,0,5
CCN1CCN(C(=S)NC(=O)c2cccc(Br)c2)CC1,1,·,·,·,·,·
Cn1ncc([N+](=O)[O-])c1C(=O)N/N=C/c1c[nH]c2ccccc12,70*,3,114,1,0,-7
COc1ccccc1OCC#CCn1ccnc1,60*,8,104,2,0,-3
Cc1cc(/C=C2\SC(=O)N(C)C2=O)c(C)n1-c1ccc(O)cc1,-1,0,·,·,·,-70*
CC(C)COc1ccc(CNC(=S)N/N=C/c2ccc([N+](=O)[O-])cc2)cc1,2,-7,91,-1,0,6
Cc1nn(CC(=O)NCCCN2CCCC2)c(=O)c2nn(-c3ccccc3)c(C)c12,-1,17,·,·,·,-3
COc1cc(S(=O)(=O)NCCCN2CCOCC2)ccc1Cl,-1,7,105,2.9*,0,-4
SMILES,AHR activator,PolyA inhibitor,STAT3 act,PERK inhibitor,Hsp70 act,HSF1 inhib
CCOc1ccccc1NC(=O)c1cccc2c1C(=O)N(CCOC)C2,69*,-6,96,0,0,8
Cc1c(C(=O)Nc2ccc(S(=O)(=O)N3CCOCC3)cc2)cccc1[N+](=O)[O-],2,16,·,·,·,1
Cc1cc(C(=O)COC(=O)c2cc(O)c3ccccc3c2O)c(C)n1CC1CCCO1 (configuration not stated),·,·,146*,0,0,·
COCCCNC(=O)c1cn(CC(C)C)c(=O)c2c1c1ccccc1n2C,2,12,107,-1,0,-75*
CCN1CCc2c(OCc3ccccc3)cccc2C1=O,-1,4,99,-1,1,?
COc1ccc(C(=O)Nc2nc(-c3cccs3)cs2)cc1,-2,-14,91,0,0,24
O=C(O)c1ccccc1CSc1nc2ccccc2[nH]1,11,1,·,·,·,5
O=C(COc1ccc(Cl)cc1)NCCSCc1cccc(Cl)c1,-1,-26,100,1,0,9
COc1ccc(-n2nnnc2SCC(=O)Nc2ccc(OC)cc2OC)cc1,5,?,·,·,·,-5
O=C(c1ccc(Br)o1)N1CCN(c2ccc3nnc(-c4ccc(F)cc4)n3n2)CC1,47*,-2,96,0,0,-7
N#Cc1c(-c2ccccc2)nc2n1CCS2,-1,-1,87,1,0,-11
CCOC(=O)NN1C(=O)c2ccccc2NC1c1cccs1 (configuration not stated),2,-16,·,·,·,-2
C/C(=N\NC(=O)c1cc(C2CC2)nc2ccccc12)c1ccc(C)s1,51*,1,93,-1,0,26
Cc1[nH]nc(N)c1N=Nc1ccc(Br)cc1,68*,7,94,1,0,2
CCn1c(=O)c(-c2nc3ccccc3[nH]2)c(O)c2ccccc21,69*,-29,89,0,0,3
O=C(Nc1nnc(S(=O)(=O)N2CCCCCC2)s1)c1ccccc1Cl,1,-14,·,·,·,-70*
Cc1ccc2[nH]c3c(c2c1)CN(C)CC3,1,36,107,1,0,4
C=CCNC(=O)c1c(C(F)(F)F)nn(C)c1Cl,3,6,120,0,0,-54*
Cc1ccccc1-c1nc2cc(Cl)ccc2o1,75*,0,127,0,0,18
COc1ccc(CNC(=O)CN(Cc2ccco2)C(=O)CNS(=O)(=O)c2ccc(F)cc2)cc1,0,-3,·,·,·,10
O=C(COc1ccccc1Cl)N1CCN(c2ccccn2)CC1,5,-7,·,·,·,0
CN(C)c1cc(-c2ccc(Cl)cc2Cl)oc(=O)c1Cl,-6,-10,·,0,·,5
COc1cc2ccccc2cc1C(=O)Nc1cc(C)ccn1,56*,-10,·,·,·,18
COc1ccccc1NC(=O)c1ccc(NC(=O)COC(=O)c2cncc(Br)c2)cc1,50*,·,·,·,·,·
CCCn1nc(NC(C)=O)c2cc3cccc(C)c3nc21,48*,-2,·,·,·,-10
CCOc1nc(N=C(N)N)nc2c(C)cccc12,49*,10,111,1,0,0
CCOc1cc(C(=O)Nc2ccc3c(c2)OCO3)ccc1OC(F)F,51*,19,91,0,1,0
CCOc1ccccc1N(CC(=O)Nc1ccc2c(c1)OCO2)S(C)(=O)=O,69*,-5,104,1,0,2
COc1ccc(CN2CCC(n3nccc3NC(=O)CCc3ccccc3)CC2)c(C)c1C,·,0,·,·,·,2
Cc1ccc(S(=O)(=O)N2C(=O)CCC2C(=O)O/N=C(\N)c2ccccc2)cc1 (configuration not stated),0,-18,·,·,·,-3

# Source: PubChem BioAssay (several laboratories)
